Structures are written as SMILES.

The target in test [1] is T1, Adrenergic receptor alpha-1 (Rattus norvegicus, UniProt P15823+P23944+P43140).
T1 sequence (P15823 whole entry): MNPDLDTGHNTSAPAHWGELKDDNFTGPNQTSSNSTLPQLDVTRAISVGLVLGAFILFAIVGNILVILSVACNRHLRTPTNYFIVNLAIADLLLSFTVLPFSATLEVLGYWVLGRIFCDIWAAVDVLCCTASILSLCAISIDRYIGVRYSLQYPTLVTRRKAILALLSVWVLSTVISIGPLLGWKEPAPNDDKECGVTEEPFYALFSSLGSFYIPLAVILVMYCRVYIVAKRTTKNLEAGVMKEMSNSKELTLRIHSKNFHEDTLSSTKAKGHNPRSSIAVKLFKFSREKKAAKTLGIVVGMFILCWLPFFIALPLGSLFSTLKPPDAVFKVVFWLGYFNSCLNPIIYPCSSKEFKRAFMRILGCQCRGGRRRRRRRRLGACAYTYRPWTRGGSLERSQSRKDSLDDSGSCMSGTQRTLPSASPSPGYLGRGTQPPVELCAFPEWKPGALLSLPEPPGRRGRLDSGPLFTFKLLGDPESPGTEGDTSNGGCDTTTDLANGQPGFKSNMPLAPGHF
T1 sequence (P23944 whole entry): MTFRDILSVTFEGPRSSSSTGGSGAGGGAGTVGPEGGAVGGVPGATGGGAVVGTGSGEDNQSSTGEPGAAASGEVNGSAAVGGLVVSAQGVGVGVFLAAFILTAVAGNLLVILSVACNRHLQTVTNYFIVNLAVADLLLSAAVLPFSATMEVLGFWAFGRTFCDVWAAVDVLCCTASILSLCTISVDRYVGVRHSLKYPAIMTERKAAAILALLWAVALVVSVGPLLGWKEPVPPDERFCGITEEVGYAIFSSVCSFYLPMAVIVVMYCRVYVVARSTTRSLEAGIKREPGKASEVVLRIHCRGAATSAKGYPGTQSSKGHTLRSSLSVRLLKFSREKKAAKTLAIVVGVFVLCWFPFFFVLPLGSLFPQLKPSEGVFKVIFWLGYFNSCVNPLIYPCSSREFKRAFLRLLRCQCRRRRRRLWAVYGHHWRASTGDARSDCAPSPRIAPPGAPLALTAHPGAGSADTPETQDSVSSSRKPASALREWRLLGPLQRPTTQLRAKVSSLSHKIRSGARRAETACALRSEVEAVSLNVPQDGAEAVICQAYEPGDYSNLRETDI
T1 sequence (P43140 whole entry): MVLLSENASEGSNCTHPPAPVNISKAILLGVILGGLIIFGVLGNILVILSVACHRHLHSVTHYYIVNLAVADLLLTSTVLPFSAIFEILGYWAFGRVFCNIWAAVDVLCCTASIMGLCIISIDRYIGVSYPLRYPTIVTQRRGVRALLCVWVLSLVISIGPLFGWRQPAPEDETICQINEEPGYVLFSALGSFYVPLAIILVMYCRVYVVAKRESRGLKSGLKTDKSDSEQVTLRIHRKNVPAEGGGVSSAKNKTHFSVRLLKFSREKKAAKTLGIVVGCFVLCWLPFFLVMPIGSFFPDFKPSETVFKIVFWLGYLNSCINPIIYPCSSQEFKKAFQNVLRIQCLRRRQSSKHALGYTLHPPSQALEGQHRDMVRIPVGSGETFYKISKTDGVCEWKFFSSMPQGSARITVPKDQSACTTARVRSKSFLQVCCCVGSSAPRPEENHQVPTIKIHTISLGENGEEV
In words: In vitro binding affinity against alpha-1 adrenergic receptor of rat in presence of [3H]-prazosin radioligand. Format: protein assay.

Test [2] deals with T2, Alpha-2A adrenergic receptor (Homo sapiens) (UniProt P08913).
T2 sequence (whole entry): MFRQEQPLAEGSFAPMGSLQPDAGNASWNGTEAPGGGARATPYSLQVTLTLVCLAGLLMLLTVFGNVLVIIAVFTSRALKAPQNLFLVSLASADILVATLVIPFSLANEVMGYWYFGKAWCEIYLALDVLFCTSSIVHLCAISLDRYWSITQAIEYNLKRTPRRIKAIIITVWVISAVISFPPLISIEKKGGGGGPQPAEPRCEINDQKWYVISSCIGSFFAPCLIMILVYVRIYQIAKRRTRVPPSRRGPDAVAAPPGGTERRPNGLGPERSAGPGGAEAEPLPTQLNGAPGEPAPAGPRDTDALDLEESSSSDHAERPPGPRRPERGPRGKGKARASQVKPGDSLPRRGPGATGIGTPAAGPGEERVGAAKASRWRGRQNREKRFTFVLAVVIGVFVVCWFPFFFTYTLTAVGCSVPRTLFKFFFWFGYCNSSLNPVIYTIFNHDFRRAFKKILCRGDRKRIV
Put plainly: Antagonistic activity as [35S]GTP gamma-S binding at alpha-2a adrenergic receptor expressed in CHO cells. Format: functional, cell-based. The method, boiled down: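 Membranes (40 μg/mL) from CHO cells stably expressing human α2A receptor, preincubated 30 min at room temperature with drug in 20 mM HEPES pH 7.4, 100 mM NaCl, 3 μM GDP, 3 mM MgCl2; 0.2 nM [35S]GTPγS added, 60 min room temperature, NA 10 μM as agonist. Nonspecific: 10 μM GTPγS. Filtration, scintillation counting; pKB from IC50 corrected for agonist concentration/EC50.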

The target in test [3] is T3, Adrenergic receptor alpha-2 (Rattus norvegicus, UniProt P22086+P19328+P22909).
T3 sequence (P22086 whole entry): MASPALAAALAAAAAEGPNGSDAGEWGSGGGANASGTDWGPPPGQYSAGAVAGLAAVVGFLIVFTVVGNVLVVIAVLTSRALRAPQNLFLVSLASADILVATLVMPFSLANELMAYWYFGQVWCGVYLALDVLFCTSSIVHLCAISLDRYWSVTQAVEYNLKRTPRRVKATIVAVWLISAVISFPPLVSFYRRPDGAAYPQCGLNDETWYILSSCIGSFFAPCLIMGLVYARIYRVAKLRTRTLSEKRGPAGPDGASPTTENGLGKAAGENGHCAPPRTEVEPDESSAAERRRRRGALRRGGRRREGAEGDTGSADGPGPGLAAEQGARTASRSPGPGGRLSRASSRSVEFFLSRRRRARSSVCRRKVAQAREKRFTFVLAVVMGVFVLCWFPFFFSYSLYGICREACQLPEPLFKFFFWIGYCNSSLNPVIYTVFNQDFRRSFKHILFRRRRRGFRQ
T3 sequence (P19328 whole entry): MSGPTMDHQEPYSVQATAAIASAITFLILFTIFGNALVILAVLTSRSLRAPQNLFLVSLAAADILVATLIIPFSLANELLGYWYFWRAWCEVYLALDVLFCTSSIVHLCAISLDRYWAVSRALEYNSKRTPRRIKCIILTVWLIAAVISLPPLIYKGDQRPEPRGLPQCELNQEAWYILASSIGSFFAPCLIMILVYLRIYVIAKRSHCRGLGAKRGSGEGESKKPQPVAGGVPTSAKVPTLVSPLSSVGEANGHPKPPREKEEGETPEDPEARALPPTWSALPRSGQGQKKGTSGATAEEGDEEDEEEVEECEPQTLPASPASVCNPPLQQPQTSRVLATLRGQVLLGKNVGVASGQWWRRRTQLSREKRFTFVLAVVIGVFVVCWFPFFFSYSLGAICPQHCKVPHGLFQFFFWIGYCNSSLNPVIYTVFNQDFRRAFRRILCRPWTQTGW
T3 sequence (P22909 whole entry): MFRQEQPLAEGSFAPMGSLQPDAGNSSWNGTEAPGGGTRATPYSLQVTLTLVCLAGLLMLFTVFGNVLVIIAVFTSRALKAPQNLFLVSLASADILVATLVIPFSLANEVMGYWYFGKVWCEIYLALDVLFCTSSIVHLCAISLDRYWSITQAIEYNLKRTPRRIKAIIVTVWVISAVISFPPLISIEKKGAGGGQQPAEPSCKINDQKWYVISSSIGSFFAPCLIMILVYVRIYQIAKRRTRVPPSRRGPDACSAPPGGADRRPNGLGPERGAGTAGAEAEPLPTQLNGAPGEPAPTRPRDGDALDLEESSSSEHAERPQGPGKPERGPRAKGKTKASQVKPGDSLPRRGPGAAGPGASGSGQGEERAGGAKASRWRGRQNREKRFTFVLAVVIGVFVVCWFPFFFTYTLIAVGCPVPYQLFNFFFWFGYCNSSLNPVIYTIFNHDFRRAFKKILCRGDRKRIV
In words: In vitro binding affinity against alpha-2 adrenergic receptor of rat in presence of [3H]-RX 821002 radioligand. Format: protein assay.

Test [4] deals with Norepinephrine transporter (Rattus norvegicus, UniProt Q9WTR4). Put plainly: In vitro binding affinity was determined against NA (noradrenaline) reuptake site of rat in presence of [3H]nisoxetine radioligand.
For test [5], the target named is Sodium-dependent serotonin transporter (Rattus norvegicus, UniProt P31652). Put plainly: In vitro binding affinity was determined against serotonin reuptake site of rat in presence of [3H]paroxetine radioligand.
For test [6], the target named is T4, Alpha-2A adrenergic receptor (Homo sapiens, UniProt P08913).
T4 sequence (P08913 whole entry): T2 sequence (whole entry)
Put plainly: Binding affinity for human alpha-2 adrenergic receptor expressed in CHO cell. The format is cell-based.

Chain of Sodium-dependent serotonin transporter (P31652 whole entry): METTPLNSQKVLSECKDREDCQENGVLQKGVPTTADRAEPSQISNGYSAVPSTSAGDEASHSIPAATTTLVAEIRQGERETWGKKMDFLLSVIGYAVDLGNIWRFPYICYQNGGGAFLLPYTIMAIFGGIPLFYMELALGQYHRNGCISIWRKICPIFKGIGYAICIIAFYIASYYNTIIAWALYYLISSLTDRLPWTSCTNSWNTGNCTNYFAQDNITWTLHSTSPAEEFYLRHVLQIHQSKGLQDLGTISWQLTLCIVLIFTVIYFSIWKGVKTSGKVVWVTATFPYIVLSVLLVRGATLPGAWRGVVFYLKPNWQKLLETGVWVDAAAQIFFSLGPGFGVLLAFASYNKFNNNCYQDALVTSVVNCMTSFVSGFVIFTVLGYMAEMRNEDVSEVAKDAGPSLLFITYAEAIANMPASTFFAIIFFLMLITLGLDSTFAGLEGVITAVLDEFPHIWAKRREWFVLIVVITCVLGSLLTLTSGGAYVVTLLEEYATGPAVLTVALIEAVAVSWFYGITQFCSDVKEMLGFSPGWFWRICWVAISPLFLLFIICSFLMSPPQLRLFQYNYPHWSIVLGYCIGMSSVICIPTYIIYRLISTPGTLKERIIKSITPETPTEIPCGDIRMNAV
Chain of Norepinephrine transporter (Q9WTR4 whole entry): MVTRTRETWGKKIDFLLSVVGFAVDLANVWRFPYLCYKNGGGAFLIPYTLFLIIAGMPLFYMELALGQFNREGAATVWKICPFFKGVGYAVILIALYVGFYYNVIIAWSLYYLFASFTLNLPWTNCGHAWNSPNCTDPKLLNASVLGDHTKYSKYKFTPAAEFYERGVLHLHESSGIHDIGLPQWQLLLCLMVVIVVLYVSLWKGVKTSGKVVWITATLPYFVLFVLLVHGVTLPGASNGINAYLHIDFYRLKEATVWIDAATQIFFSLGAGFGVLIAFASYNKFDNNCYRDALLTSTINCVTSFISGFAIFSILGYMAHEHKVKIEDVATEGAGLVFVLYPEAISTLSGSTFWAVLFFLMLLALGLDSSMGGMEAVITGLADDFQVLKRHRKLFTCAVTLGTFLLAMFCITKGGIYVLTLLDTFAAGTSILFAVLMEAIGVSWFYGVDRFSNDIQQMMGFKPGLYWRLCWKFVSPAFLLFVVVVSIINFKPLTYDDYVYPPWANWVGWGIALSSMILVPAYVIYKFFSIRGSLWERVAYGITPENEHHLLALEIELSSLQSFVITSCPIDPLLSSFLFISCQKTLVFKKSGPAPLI

On to `CCC1(c2c[nH]cn2)Cc2ccccc2C1` [ATIPAMEZOLE], for which the “Log Ki” value in test [1] is on record as -5.7. The molecule also had a pKB in test [2] of 8.9.
On to `CN[C@H](CC(C)C)C(=O)N[C@H]1C(=O)N[C@@H](CC(N)=O)C(=O)N[C@H]2C(=O)N[C@H]3C(=O)N[C@H](C(=O)N[C@H](C(=O)O)c4cc(O)cc(O)c4-c4cc3ccc4O)[C@H](O)c3ccc(c(Cl)c3)Oc3cc2cc(c3O[C@@H]2O[C@H](CO)[C@@H](O)[C@H](O)[C@H]2O[C@H]2C[C@](C)(N)[C@H](O)[C@H](C)O2)Oc2ccc(cc2Cl)[C@H]1O` [VANCOMYCIN], for which the entries for the “Log Ki” value in test [3] and in test [1] were -6.9 and -6, respectively. In test [2], this molecule had a pKB of 6.7. The Ki was 15.8 nM in test [4] and 50.1 nM in test [5].
Turning to `Clc1cccc2c1C=C(CC1CN=CN1)CC2` (stereo not drawn), the “Log Ki” value is reported as -7.6 in test [3] and -6.4 in test [1]. The molecule also registered a pKB in test [2] of 7.6. The Ki in test [6] was 31.6 nM; in test [4] it was 50.1 nM; in test [5], 20 nM.
In the case of `C1=NCC(Cc2cc3ccccc3o2)N1` (stereo not drawn), the “Log Ki” value in test [3] is recorded as -7.9; in test [1] it was -5.6. The pKB in test [2] worked out at 6.9. Besides, the results for the Ki in test [6], in test [4] and in test [5] were 20 nM, 63.1 nM and 1000 nM, respectively.
For the molecule `C1=NC[C@@H](C2C[C@@]23CCc2ccccc2C3)N1` (stereo partly drawn), the “Log Ki” value in test [3] is -8.2; in test [1] it was -6.3. In test [2], this molecule displayed a pKB of 8.2. Further, the Ki is 3.16 nM in test [6], 100 nM in test [4] and 2 nM in test [5].
In the case of `CNCCC(Oc1ccc(C(F)(F)F)cc1)c1ccccc1` (stereo not drawn), the pKB in test [2] turned out to be 7.4.
Regarding `C1=NC[C@H](C2C[C@@]23CCc2ccccc2C3)N1` (stereo partly drawn), the entries for the “Log Ki” value in test [3] and in test [1] were -6.6 and -6, respectively. The Ki was 398 nM in test [4] and 25.1 nM in test [5].
Consider `C1=NCC([C@@H]2[C@@H]3Cc4ccccc4C[C@@H]32)N1` (stereo partly drawn), for which the “Log Ki” value in test [3] is given as -5.5; in test [1], -6.1. Also, the Ki in test [4] is 50.1 nM; in test [5], greater than 1000 nM.
Regarding `C1=NCC(CC2=Cc3ccccc3C2)N1` (stereo not drawn), the “Log Ki” value in test [3] is -7.8; in test [1], -5.9. In addition, the Ki is 31.6 nM in test [4] and 79.4 nM in test [5].
The like results for `C1=NCC(CC2=Cc3ccccc3OC2)N1` (stereo not drawn) were, in that order, -6.9, -5.8, 63.1 nM and 251 nM.
`CC1(C)CC(CC2CN=CN2)=Cc2ccccc21` (stereo not drawn): the “Log Ki” value in test [3] is reported as -6; in test [1], -6.1. Also, the Ki is 39.8 nM in test [4] and greater than 10000 nM in test [5].
Consider `C[C@@]1(C[C@H]2CN=CN2)CCc2ccccc2C1`, for which the “Log Ki” value in test [3] is given as -6.6; in test [1], -5.7. The Ki in test [4] was 63.1 nM; in test [5] it was 31.6 nM.
As for `C[C@@]1(C[C@@H]2CN=CN2)CCc2ccccc2C1`, the “Log Ki” value in test [3] is listed as -7.1; in test [1] it was -6. The inhibitory constant (Ki) in test [4] was 200 nM; in test [5] it was 10 nM.
Take `C1=NC[C@@H](C2CC23Cc2ccccc2C3)N1` (stereo partly drawn): the “Log Ki” value in test [3] was -7.1; in test [1], -5.2. Besides, the Ki was 316 nM in test [4] and 398 nM in test [5].
With `Cc1cccc2c1C=C(CC1CN=CN1)CC2` (stereo not drawn), the “Log Ki” value in test [3] is listed as -6.8; in test [1] it was -6.2. Further, the results for the Ki in test [4] and in test [5] were 1000 nM and 12.6 nM, respectively.
Turning to `Fc1cccc2c1CC(CC1CN=CN1)C2` (stereo not drawn), the “Log Ki” value in test [3] is recorded as -8.9; in test [1], -6.8. The Ki in test [4] and in test [5] was 100 nM each time.
As for `CCC1(c2cnc[nH]2)Cc2ccccc2C1` [ATIPAMEZOLE], the Ki in test [6] is 3.16 nM; in test [4], greater than 10000 nM; in test [5] it was greater than 3160 nM.
With `C1=C(CC2=NCCN2)CCc2ccccc21` [NAPAMEZOLE], the “Log Ki” value in test [3] is reported as -8.5; in test [1], -7. For the same molecule, the Ki in test [4] is greater than 1000 nM; in test [5], 200 nM.

(Values after ChEMBL document CHEMBL1134363 (J Med Chem, 2001).)
